B1: tRNA (parent)
chain: GUUCCGUUGGCGUAAUGGUAACGCGUCUCCCUCCUAAGGAGAAGACUGCGGGUUCGAGUCCCGUACGGAACG

Variants of: B1
Test: yeast fitness, log relative to wild type (ln ratio); higher = fitter; tRNA-Arg(CCU), competitive growth, 37 C, 1 M NaCl
Outline: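 For each genotype, fitness is defined as the natural log of its generation number over the wild type's. The tRNA-Arg(CCU) variant library was on a HIS3 centromeric plasmid in BY4742 with the chromosomal gene removed, and pools were first grown 4 generations in SC-HIS at 30 °C and then ~6.5 generations (~26.5 h) in SC-HIS 1M NaCl at 37 °C. Generations were calculated from OD-scaled log2 output/input frequency, weighted by inverse variance across replicates, using counts from 125 bp paired-end Illumina sequencing.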

Row | Variant | yeast fitness (ln)
1 | AUUCCUUUGGCGUAAUGGUAACGCGUCUCCCUCCUAAGGAGACGACUGCGGGUUCGAGUCCCGUACGGGUCG [G1A G6U A43C A69G A70U] | -0.326
2 | AUUCCAUUGGCGUAAUGGUAACGCGUCUCCCUCCUAAGGAGAAGAUUGCGGGUUCGAGUCCCGUAAGGGGUG [G1A G6A C46U C66A A69G A70G C71U] | -0.151
3 | AUUCCAUUGGCGUAAUGGUAACGCGUCUCCCUCCUAAGGAGAAGAUUGCGGGUUCGAGUCCCGUAAGGAUCG [G1A G6A C46U C66A A70U] | -0.134
4 | AUUCCUUUGGCGUAAUGGUAACGCGUCUCCCUCCUAAGGAGACGACUGCGGGUUCGAGUCCCGUACGGAGCG [G1A G6U A43C A70G] | -0.21
5 | AUUCCUUUGGCGUAAUGGUAACGCGUCUCCCUCCUAAGGAGACGACUGCGGGUUCGAGUCCCGUACGGAUCG [G1A G6U A43C A70U] | -0.247
6 | AUUCCAUUGGCGUAAUGGUAACGCGUCUCCCUCCUAAGGAGAAGAUUGCGGGUUCGAGUCCCGUAAGGAAUG [G1A G6A C46U C66A C71U] | -0.258
7 | AUUCCAUUGGCGUAAUGGUAACGCGUCUCCCUCCUAAGGAGAAGAUUGCGGGUUCGAGUCCCGUACGGGUUG [G1A G6A C46U A69G A70U C71U] | -0.256
8 | AUUCCAUUGGCGUAAUGGUAACGCGUCUCCCUCCUAAGGAGAAGAUUGCGGGUUCGAGUCCCGUAAGGAGUG [G1A G6A C46U C66A A70G C71U] | -0.128
9 | AUUCCUUUGGCGUAAUGGUAACGCGUCUCCCUCCUAAGGAGACGAUUGCGGGUUCGAGUCCCGUACGGGGUG [G1A G6U A43C C46U A69G A70G C71U] | -0.321
10 | AUUCCAUUGGCGUAAUGGUAACGCGUCUCCCUCCUAAGGAGAAGAUUGCGGGUUCGAGUCCCGUACGGGGUG [G1A G6A C46U A69G A70G C71U] | -0.129
11 | AUUCCAUUGGCGUAAUGGUAACGCGUUUCCCUCCUAAGGAGAAGACUGCGGGUUCGAGUCCCGUAUGGAGCG [G1A G6A C27U C66U A70G] | -0.187
12 | AUUCCAUUGGCGUAAUGGUAACGCGUUUCCCUCCUAAGGAGAAGACUGCGGGUUCGAGUCCCGUAUGGAUCG [G1A G6A C27U C66U A70U] | -0.431
13 | AUUCCUUUGGCGUAAUGGUAACGCGUCUCCCUCCUAAGGAGACGACUGCGGGUUCGAGUCCCGUACGGGAUG [G1A G6U A43C A69G C71U] | -0.28
14 | AUUCCAUUGGCGUAAUGGUAACGCGUCUCCCUCCUAAGGAGAAGACUGCGGGUUCGAGUCCCGUAUGGAACG [G1A G6A C66U] | -0.113
15 | AUUCCAUUGGCGUAAUGGUAACGCGUCUCCCUCCUAAGGAGAAGACUGCGGGUUCGAGUCCCGUAAGGAGUG [G1A G6A C66A A70G C71U] | -0.267
16 | AUUCCAUUGGCGUAAUGGUAACGCGUUUCCCUCCUAAGGAGAAGACUGCGGGUUCGAGUCCCGUAUGGGAUG [G1A G6A C27U C66U A69G C71U] | -0.321
17 | AUUCCAUUGGCGUAAUGGUAACGCGUCUCCCUCCUAAGGAGAAGACUGCGGGUUCGAGUCCCGUAAGGAAUG [G1A G6A C66A C71U] | -0.0846
18 | AUUCCAUUGGCGUAAUGGUAACGCGUCUCCCUCCUAAGGAGAAGAUUGCGGGUUCGAGUCCCGUACGGAUCG [G1A G6A C46U A70U] | -0.103
19 | AUUCCAUUGGCGUAAUGGUAACGCGUCUCCCUCCUAAGGAGAAGAUUGCGGGUUCGAGUCCCGUACGGAGCG [G1A G6A C46U A70G] | -0.0807

Row | Variant | yeast fitness (ln)
20 | AUUCCAUUGGCGUAAUGGUAACGCGUCUCCCUCCUAAGGAGAAGAUUGCGGGUUCGAGUCCCGUAUGGAUCG [G1A G6A C46U C66U A70U] | -0.0452
21 | AUUCCAUUGGCGUAAUGGUAACGCGUCUCCCUCCUAAGGAGAAGAUUGCGGGUUCGAGUCCCGUAUGGAGCG [G1A G6A C46U C66U A70G] | -0.189
22 | AUUCCUUUGGCGUAAUGGUAACGCGUCUCCCUCCUAAGGAGACGAUUGCGGGUUCGAGUCCCGUACGGGUUG [G1A G6U A43C C46U A69G A70U C71U] | -0.434
23 | AUUCCUUUGGCGUAAUGGUAACGCGUCUCCCUCCUAAGGAGACGAUUGCGGGUUCGAGUCCCGUAAGGAACG [G1A G6U A43C C46U C66A] | -0.278
24 | AUUCCAUUGGCGUAAUGGUAACGCGUCUCCCUCCUAAGGAGAAGAUUGCGGGUUCGAGUCCCGUAUGGGACG [G1A G6A C46U C66U A69G] | -0.423
25 | AUUCCAUUGGCGUAAUGGUAACGCGUCUCCCUCCUAAGGAGAAGACUGCGGGUUCGAGUCCCGUAUGGAGUG [G1A G6A C66U A70G C71U] | -0.0543
26 | AUUCCAUUGGCGUAAUGGUAACGCGUCUCCCUCCUAAGGAGAAGAUUGCGGGUUCGAGUCCCGUAAGGAUUG [G1A G6A C46U C66A A70U C71U] | -0.15
27 | AUUCCUUUGGCGUAAUGGUAACGCGUCUCCCUCCUAAGGAGACGAUUGCGGGUUCGAGUCCCGUACGGGAUG [G1A G6U A43C C46U A69G C71U] | -0.263
28 | AUUCCUUUGGCGUAAUGGUAACGCGUCUCCCUCCUAAGGAGACGAUUGCGGGUUCGAGUCCCGUACGGAGCG [G1A G6U A43C C46U A70G] | -0.201
29 | AUUCCUUUGGCGUAAUGGUAACGCGUCUCCCUCCUAAGGAGACGAUUGCGGGUUCGAGUCCCGUACGGAUCG [G1A G6U A43C C46U A70U] | -0.219
30 | AUUCCAUUGGCGUAAUGGUAACGCGUCUCCCUCCUAAGGAGAAGACUGCGGGUUCGAGUCCCGUAUGGAUCG [G1A G6A C66U A70U] | -0.0527
31 | AUUCCAUUGGCGUAAUGGUAACGCGUCUCCCUCCUAAGGAGAAGACUGCGGGUUCGAGUCCCGUAUGGAGCG [G1A G6A C66U A70G] | -0.184
32 | AUUCCAUUGGCGUAAUGGUAACGCGUCUCCCUCCUAAGGAGAAGACUGCGGGUUCGAGUCCCGUAUGGAUUG [G1A G6A C66U A70U C71U] | -0.216
33 | AUUCCAUUGGCGUAAUGGUAACGCGUUUCCCUCCUAAGGAGAAGACUGCGGGUUCGAGUCCCGUAUGGAUUG [G1A G6A C27U C66U A70U C71U] | -0.461
34 | AUUCCAUUGGCGUAAUGGUAACGCGUCUCCCUCCUAAGGAGAAGACUGCGGGUUCGAGUCCCGUAUGGGUUG [G1A G6A C66U A69G A70U C71U] | -0.266
35 | AUUCCUUUGGCGUAAUGGUAACGCGUCUCCCUCCUAAGGAGACGAUUGCGGGUUCGAGUCCCGUACGGGUCG [G1A G6U A43C C46U A69G A70U] | -0.272
36 | AUUCCUUUGGCGUAAUGGUAACGCGUCUCCCUCCUAAGGAGACGAUUGCGGGUUCGAGUCCCGUACGGGGCG [G1A G6U A43C C46U A69G A70G] | -0.281
37 | AUUCCUUUGGCGUAAUGGUAACGCGUCUCCCUCCUAAGGAGACGACUGCGGGUUCGAGUCCCGUACGGGUUG [G1A G6U A43C A69G A70U C71U] | -0.524
38 | AUUCCAUUGGCGUAAUGGUAACGCGUUUCCCUCCUAAGGAGAAGACUGCGGGUUCGAGUCCCGUAUGGAAUG [G1A G6A C27U C66U C71U] | -0.0761

From the RNAGym collection of RNA variant scans (doi:10.1038/s41586-018-0170-7)
